# Experimental data: PMC3921891 (European journal of pharmacology, 2010)
# “Also recorded” adds a separate entry of the source. Where two headings read alike, the source gives them in different places. Marks after values point to notes of the source that are not given here.
# Assays:
# [1] = tested on: reactive oxygen species in NCI-H1299 cells; test: Reactive oxygen species; format: cell-based, human; conditions: for % Fluorescence Intensity, inhibitor alone (basal): PP2 10 µM or GM6001 (10 µM); for effect on H2O2-induced reactive oxygen species / effect on BA1-induced reactive oxygen species: NAC (5 mM), data not shown; for effect on basal reactive oxygen species: inhibitor alone; for effect on basal reactive oxygen species / effect on BA1-induced reactive oxygen species: PP2 10 µM, GM6001 10 µM
# [2] = tested on: EGF receptor in NCI-H1299 cells transfected with NMB receptor; format: cell-based, human; conditions: for effect of PP2 / GM6001 on NMB-induced EGF receptor transactivation: 10 µM inhibitor, densitometry of 3 experiments (Fig. 3B, C)
# Outline: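 NCI-H1299 cells expressing transfected NMB receptor, grown to a monolayer, held in SIT medium 3 h. Inhibitors were added 30 min before stimulation with 0.1 µM NMB or BA1 for 2 min. Cells were lysed. 400 µg protein was immunoprecipitated overnight at 4°C with anti-phosphotyrosine, run on 4–20% SDS-PAGE and blotted with anti-EGF receptor. Alternatively, 20 µg extract was probed with anti-PY1068-EGF receptor. Detection was by ECL with densitometry.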
# [3] = tested on: EGF receptor in NCI-H1299 cells; test: EGF receptor tyrosine phosphorylation, Western blot, NCI-H1299 cells; format: cell-based, human
# [4] = tested on: ERK (p42/p44 MAP kinase) in NCI-H1299 cells transfected with NMB receptor; test: ERK tyrosine phosphorylation, Western blot; format: cell-based, human; conditions: abstract statement
# Outline: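 Monolayers of NCI-H1299 cells with transfected NMB receptor were held in SIT medium 3 h. Inhibitors or anti-growth-factor antibodies (5 µg/ml) were given for 30 min, then 0.1 µM NMB or BA1 for 2 min. Lysate (20 µg) was run on 4–20% gels and blotted with anti-phospho-ERK, with anti-ERK or anti-tubulin as loading controls. Detection was by ECL with densitometry.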
# NCI-H1299 cells [5] = test: MTT proliferation assay, NCI-H1299; format: cell-based, human
# NCI-H1299 cells [6] = test: Clonogenic assay, NCI-H1299; format: cell-based, human
# lung cancer cells = conditions: in vitro; ref Witta et al., 2006; Ono et al., 2004; Janmaat et al., 2003; cited from earlier work
# NSCLC patients = conditions: particularly a subgroup with EGF receptor mutations; no reference given; cited from earlier work
# GRP receptor = conditions: ref Jensen et al., 2008; Ashwood et al., 1998; cited from earlier work
# NMB receptor = conditions: ref Jensen et al., 2008; Ashwood et al., 1998; cited from earlier work
# [7] = tested on: TGFα release from NCI-H1299 cells; test: TGFα release, TGFα immunoassay; format: cell-based, human; conditions: inhibitor pretreatment, NMB 100 nM
# [8] = Tiron 5 mM, None = 100 ± 7, mean ± S.D. of 6 determinations
compound,measurement,setting,value
OO [H2O2],generation of reactive oxygen species,"[1]; BA1 0.1 µM, NMB 0.1 µM or H2O2 10 µM",significantly increased
same,"% Fluorescence Intensity, stimulus alone","[1]; NMB 0.1 µM, H2O2 10 µM or BA1 0.1 µM, 2 hour, None = 100 ± 7, mean ± S.D. of 6 determinations, P < 0.01",589 ± 60 ^b %
O=S(=O)(O)c1cc(O)c(O)c(S(=O)(=O)O)c1 [Tiron],effect of Tiron on NMB-induced EGF receptor transactivation,[2]; 10 mM Tiron (Fig. 4D),significantly inhibited
same,effect of Tiron on NMB-induced EGF receptor transactivation,"[2]; 0.1 or 1 mM Tiron (Fig. 4C, D)",had little effect
same,"effect of Tiron on NMB-induced EGF receptor transactivation, dose dependence",[2]; 0.1 to 10 mM Tiron (Fig. 4C),inhibited in a dose-dependent manner
same,effect on NMB-induced reactive oxygen species,[1]; Tiron 5 mM,greatly reduced
same,"% Fluorescence Intensity, inhibitor + H2O2","[1]; Tiron 5 mM 30 min prior to H2O2 10 µM, 2 hour, mean ± S.D. of 6 determinations, P < 0.01",200 ± 14 ^b %
same,"% Fluorescence Intensity, inhibitor + NMB","[1]; Tiron 5 mM 30 min prior to NMB 0.1 µM, 2 hour, mean ± S.D. of 6 determinations",92 ± 9%
same,"% Fluorescence Intensity, inhibitor alone (basal)",[1]; [8],82 ± 11%
same,effect on H2O2-induced reactive oxygen species,[1]; Tiron 5 mM,greatly reduced
same,effect on basal reactive oxygen species,[1]; Tiron 5 mM,had little effect
bombesin,tyrosine phosphorylation of the 170 kDa EGF receptor,"[3]; native NCI-H1299 cells, 0.1 µM (Fig. 1A)",caused tyrosine phosphorylation of the 170 kDa EGF receptor
same,increase in EGF receptor tyrosine phosphorylation,"[3]; native NCI-H1299 cells, 0.1 µM, 2 min, densitometry analysis of 4 experiments (Fig. 1B)",1.4 fold
COc1cc2ncnc(Nc3ccc(F)c(Cl)c3)c2cc1OCCCN1CCOCC1 [gefitinib],effect on EGF receptor transactivation or ERK tyrosine phosphorylation caused by NMB-like peptides,[4],inhibited
same,effect on proliferation at 1 and 3 µg/ml,NCI-H1299 cells [5]; gefitinib 1 and 3 µg/ml,having no effect
same,effect on colony number and size,"NCI-H1299 cells [6]; 1 µg/ml gefitinib, 2 weeks (Fig. 5B3)",slightly reduced colony number and size
same,variation of sensitivity of lung cancer cells to gefitinib,lung cancer cells,up to 2700 fold
same,NSCLC patients responding,NSCLC patients,10%
C[C@@](Cc1c[nH]c2ccccc12)(NC(=O)Nc1ccc([N+](=O)[O-])cc1)C(=O)NCC1(c2ccccn2)CCCCC1 [PD168368],effect on BA1-induced EGF receptor tyrosine phosphorylation,"[2]; 1 µM antagonist, 30 min pretreatment, 100 nM BA1, 4 experiments (Fig. 1D)",significantly reversed
same,effect on NMB-induced EGF receptor transactivation,[2]; data not shown,antagonized the ability of NMB to cause EGF receptor transactivation
same,effect on EGF receptor transactivation or ERK tyrosine phosphorylation caused by NMB-like peptides,[4],inhibited
same,effect of 3 µM PD168368 on the gefitinib dose response curve,"NCI-H1299 cells [5]; 3 µM PD168368, relative to no additions",shifted to the left
same,effect of PD168368 alone on proliferation,"NCI-H1299 cells [5]; PD168368 alone, mean of 8 determinations (Fig. 5A)",inhibited the proliferation of NCI-H1299 cells in a dose-dependent manner
same,effect of PD168368 on the gefitinib dose-response curve,NCI-H1299 cells [5]; increasing concentrations of PD168368 with gefitinib (Fig. 5A),progressive shift to the left of the gefitinib dose-response curve
same,effect on colony formation,"NCI-H1299 cells [6]; 0.3 µM PD168368, 2 weeks (Fig. 5B2)",had little effect on colony formation
COc1ccc(C2(CNC(=O)[C@](C)(Cc3c[nH]c4ccccc34)NC(=O)Nc3ccc([N+](=O)[O-])cc3)CCCCC2)nc1 [PD176252],affinity for GRP receptor,GRP receptor,high affinity
same,affinity for NMB receptor,NMB receptor,high affinity
"CC(=O)N[C@@H](CS)C(=O)O [NAC, N-acetylcysteine]",effect of NAC on NMB-induced EGF receptor tyrosine phosphorylation,"[2]; 5 mM NAC pretreatment, NMB 0.1 µM, 4 experiments (Fig. 4A, B)",inhibited
same,effect on BA1-induced reactive oxygen species,[1],reduced
same,effect on H2O2-induced reactive oxygen species,[1]; Tiron 5 mM,reduced
"COc1cc2ncnc(Nc3cccc(Cl)c3)c2cc1OC [AG1478, N-(3-Chlorophenyl)-6,7-dimethoxy-4-quinazolinamine]",effect on NMB-induced EGF receptor tyrosine phosphorylation,"[3]; AG1478 10 µg/ml, data not shown",inhibited
same,effect on EGF receptor transactivation or ERK tyrosine phosphorylation caused by NMB-like peptides,[4],inhibited
"CNC(=O)[C@H](Cc1c[nH]c2ccccc12)NC(=O)[C@@H](CC(=O)NO)CC(C)C [GM6001, (R)-N4-Hydroxy-N1-[(S)-2-(1H–indol-3-yl)-1-methylcarbamoyl-ethyl]-2-isobutyl-succinamide]",effect of PP2 / GM6001 on NMB-induced EGF receptor transactivation,[2],markedly inhibited
same,effect of PP2 / GM6001 on NMB-induced EGF receptor transactivation,[2]; listed as GM60001,reduced significantly
same,effect on NMB-induced TGFα secretion,[7],reversed
same,effect on BA1-induced reactive oxygen species,[1],inhibited the increase in reactive oxygen species
same,"% Fluorescence Intensity, inhibitor alone (basal)",[1]; [8],94 ± 4%
same,effect on basal reactive oxygen species,[1]; Tiron 5 mM,had little effect
"COc1cc2ncnc(Nc3ccc(Oc4ccccc4)cc3)c2cc1OC [PP2, 4-(4’-Phenoxyanilino)-6,7-dimethoxyquinzoline,6,7-Dimethoxy-N(4-phenoxyphenyl)-4-quinazolinamine]",effect of PP2 / GM6001 on NMB-induced EGF receptor transactivation,[2],markedly inhibited; also recorded: reduced significantly
same,effect on NMB-induced TGFα secretion,[7],reversed
same,effect on BA1-induced reactive oxygen species,[1],inhibited the increase in reactive oxygen species
same,"% Fluorescence Intensity, inhibitor alone (basal)",[1]; [8],93 ± 5%
same,effect on basal reactive oxygen species,[1]; Tiron 5 mM,had little effect
